# Tests used:
# [1] = test system: Rattus norvegicus; assay: In vivo deiodination in 1 hour after administration of compound; type: functional
# Outline: (§1)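 In immature female Fischer rats given 3 μCi (111 kBq) of 125I-steroid iv, deiodination was estimated from thyroid PDK at 1, 2 or 5 h, or at 2 h with 60 μg co-injected estradiol. Thyroid uptake after [125I]NaI injection at the same time interval was taken as 100%.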
# [2] = test system: Rattus norvegicus; assay: In vivo deiodination in 2 hour after administration of compound; type: functional; outline: as §1
# [3] = test system: Rattus norvegicus; assay: In vivo deiodination in 2 hour after administration of compound in presence of 60 microg of estradiol; type: functional; outline: as §1
# [4] = test system: Rattus norvegicus; assay: In vivo deiodination in 5 hr after administration of compound; type: functional; outline: as §1
# [5] = test system: Rattus norvegicus; assay: Mean uptake in adrenals 1 hr after intravenous injection of 3 microCi (111 kBq) of the compound; type: functional, Adrenal gland
# Outline: (§2)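 Immature female Fischer rats (24 days old, 55-60 g) had free access to food and water. They were warmed under an infrared lamp, then given 200 μL HPLC-purified 125I-labeled steroid (3 μCi, 111 kBq) in saline with 9% ethanol and 1% Tween 80 via the lateral tail vein. Where stated, 60 μg unlabeled estradiol was co-injected. Rats were killed at 1, 2 or 5 h. Tissues were KCl-washed, blotted, weighed and gamma-counted against a reference of the injectate. Results are PDK (% dose × kg/g), mean and SD of three rats.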
# [6] = test system: Rattus norvegicus; assay: Mean uptake in adrenals 2 hr after intravenous injection of 3 microCi (111 kBq); type: functional, Adrenal gland; outline: as §2
# [7] = species: Rattus norvegicus; assay: Effect of Co-injection with estradiol on the uterus to blood ratio (Co-injected with 60 microg of estradiol (E2)); type: functional
# Outline: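 Immature female Fischer rats (24 days, 55-60 g) received 3 μCi (111 kBq) 125I-labelled steroid iv via the lateral tail vein, in 200 μL 9% ethanol-saline with 1% Tween 80, co-injected with 60 μg unlabelled estradiol. Killed at 2 h. Uterus and blood were KCl-washed and gamma-counted as PDK. Ratio is the mean of three rats; % change is versus tracer-only animals.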
# [8] = test system: Rattus norvegicus; assay: Mean uptake in uterus 2 hr after intravenous injection of 3 microCi (111 kBq); type: functional
# Outline: (§3)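 Immature female Fischer rats (24 days old, 55-60 g), food and water free. 3 μCi (111 kBq) HPLC-purified 125I-labeled steroid given iv via lateral tail vein in 200 μL saline containing 9% ethanol and 1% Tween 80; receptor-saturation group co-injected with 60 μg unlabeled estradiol. Sacrificed at set times; uterus washed with 0.154 M KCl, blotted, weighed, gamma counted against injected reference; expressed as PDK (% dose × kg/g), mean of three rats.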
# [9] = test system: Rattus norvegicus; assay: Mean uptake in uterus 2 hr after intravenous injection of 3 uM Ci (111 kBq) in presence of 60 ug coinjected estradiol; type: functional; outline: as §3
# [10] = test system: Rattus norvegicus; assay: Mean uptake in uterus 1 hr after intravenous injection of 3 microCi (111 kBq) of the compound; type: functional; outline: as §2
# [11] = test system: Rattus norvegicus; assay: Mean uptake in uterus 5 hr after intravenous injection of 3 microCi (111 kBq); type: functional; outline: as §3
# [12] = test system: Rattus norvegicus; assay: Mean uptake in blood 5 hr after intravenous injection of 3 microCi (111 kBq); type: functional; outline: as §2
# [13] = test system: Rattus norvegicus; assay: Mean uptake in adrenals 2 hr after intravenous injection of 3 microCi (111 kBq) in presence of 60 ug coinjected estradiol; type: functional, Adrenal gland; outline: as §2
# [14] = test system: Rattus norvegicus; assay: Mean uptake in adrenals 5 hr after intravenous injection of 3 microCi (111 kBq); type: functional, Adrenal gland; outline: as §2
# [15] = test system: Rattus norvegicus; assay: Mean uptake in blood 1 hr after intravenous injection of 3 microCi (111 kBq) of the compound; type: functional; outline: as §2
# [16] = test system: Rattus norvegicus; assay: Mean uptake in blood 2 hr after intravenous injection of 3 microCi (111 kBq); type: functional; outline: as §2
# [17] = test system: Rattus norvegicus; assay: Mean uptake in blood 2 hr after intravenous injection of 3 microCi (111 kBq) in presence of 60 ug coinjected estradiol; type: functional; outline: as §2
# [18] = test system: Rattus norvegicus; assay: Mean uptake in brain 1 hr after intravenous injection of 3 microCi (111 kBq) of the compound; type: functional; outline: as §2
# [19] = test system: Rattus norvegicus; assay: Mean uptake in brain 2 hr after intravenous injection of 3 microCi (111 kBq); type: functional; outline: as §2
# [20] = test system: Rattus norvegicus; assay: Mean uptake in brain 2 hr after intravenous injection of 3 uM Ci (111 kBq) in presence of 60 ug coinjected estradiol; type: functional; outline: as §2
# [21] = test system: Rattus norvegicus; assay: Mean uptake in kidneys 1 hr after intravenous injection of 3 microCi (111 kBq) of the compound; type: functional; outline: as §2
# [22] = test system: Rattus norvegicus; assay: Mean uptake in kidneys 2 hr after intravenous injection of 3 microCi (111 kBq); type: functional; outline: as §2
# [23] = test system: Rattus norvegicus; assay: Mean uptake in kidneys 2 hr after intravenous injection of 3 microCi (111 kBq) in presence of 60 ug coinjected estradiol; type: functional, Kidney; outline: as §2
# [24] = test system: Rattus norvegicus; assay: Mean uptake in kidneys 5 hr after intravenous injection of 3 microCi (111 kBq); type: functional; outline: as §2
# [25] = test system: Rattus norvegicus; assay: Mean uptake in liver 2 hr after intravenous injection of 3 microCi (111 kBq); type: functional; outline: as §2
# [26] = test system: Rattus norvegicus; assay: Mean uptake in ovaries 2 hr after intravenous injection of 3 uM Ci (111 kBq) in presence of 60 ug coinjected estradiol; type: functional, Female gonad; outline: as §2
# [27] = test system: Rattus norvegicus; assay: Mean uptake in ovaries 5 hr after intravenous injection of 3 microCi (111 kBq); type: functional, Female gonad; outline: as §2
# [28] = test system: Rattus norvegicus; assay: Mean uptake in spleen 1 hr after intravenous injection of 3 microCi (111 kBq) of the compound; type: functional; outline: as §2
# [29] = test system: Rattus norvegicus; assay: Mean uptake in spleen 2 hr after intravenous injection of 3 uM Ci (111 kBq); type: functional; outline: as §2
# [30] = test system: Rattus norvegicus; assay: Mean uptake in spleen 2 hr after intravenous injection of 3 uM Ci (111 kBq) in presence of 60 ug coinjected estradiol; type: functional; outline: as §2
# [31] = test system: Rattus norvegicus; assay: Mean uptake in spleen 5 hr after intravenous injection of 3 microCi (111 kBq); type: functional; outline: as §2
# [32] = test system: Rattus norvegicus; assay: Mean uptake in thyroid 2 hr after intravenous injection of 3 microCi (111 kBq); type: functional, Thyroid gland; outline: as §2
# [33] = test system: Rattus norvegicus; assay: Mean uptake in thyroid 2 hr after intravenous injection of 3 microCi (111 kBq) in presence of 60 ug coinjected estradiol; type: functional, Thyroid gland; outline: as §2
# [34] = test system: Rattus norvegicus; assay: Mean uptake in thyroid 1 hr after intravenous injection of 3 microCi (111 kBq) of the compound; type: functional, Thyroid gland; outline: as §2
# [35] = test system: Rattus norvegicus; assay: Mean uptake in liver 2 hr after intravenous injection of 3 microCi (111 kBq) in presence of 60 ug coinjected estradiol; type: functional; outline: as §2
# [36] = test system: Rattus norvegicus; assay: Mean uptake in liver 5 hr after intravenous injection of 3 microCi (111 kBq); type: functional; outline: as §2
# [37] = test system: Rattus norvegicus; assay: Mean uptake in lungs 1 hr after intravenous injection of 3 microCi (111 kBq) of the compound; type: functional; outline: as §2
# [38] = test system: Rattus norvegicus; assay: Mean uptake in lungs 2 hr after intravenous injection of 3 microCi (111 kBq); type: functional; outline: as §2
# [39] = test system: Rattus norvegicus; assay: Mean uptake in lungs 2 hr after intravenous injection of 3 microCi (111 kBq) in presence of 60 ug coinjected estradiol; type: functional; outline: as §2
# [40] = test system: Rattus norvegicus; assay: Mean uptake in lungs 5 hr after intravenous injection of 3 microCi (111 kBq); type: functional; outline: as §2
# [41] = test system: Rattus norvegicus; assay: Mean uptake in muscle 1 hr after intravenous injection of 3 microCi (111 kBq) of the compound; type: functional, Muscle tissue; outline: as §2
# [42] = test system: Rattus norvegicus; assay: Mean uptake in muscle 2 hr after intravenous injection of 3 microCi (111 kBq); type: functional, Muscle tissue; outline: as §2
# [43] = test system: Rattus norvegicus; assay: Mean uptake in muscles 5 hr after intravenous injection of 3 microCi (111 kBq); type: functional, Muscle tissue; outline: as §2
# [44] = test system: Rattus norvegicus; assay: Mean uptake in ovaries 1 hr after intravenous injection of 3 microCi (111 kBq) of the compound; type: functional, Female gonad; outline: as §2
# [45] = test system: Rattus norvegicus; assay: Mean uptake in ovaries 2 hr after intravenous injection of 3 microCi (111 kBq); type: functional, Female gonad; outline: as §2
# [46] = test system: Rattus norvegicus; assay: Mean uptake in liver 1 hr after intravenous injection of 3 microCi (111 kBq) of the compound; type: functional; outline: as §2
structure (smiles),measurement,setting,value
C[C@]12CC[C@@H]3c4ccc(O)cc4CC[C@H]3[C@@H]1CC[C@@]2(O)/C=C\[125I],Deiodination,[1],3.8%
same,Deiodination,[2],2.8%
same,Deiodination,[3],3.7%
same,Deiodination,[4],17%
same,PDK,[5],154
same,PDK,[6],67
same,Change,[7],-78%
same,Uterus to blood ratio,[7],3
same,PDK,[8],166
same,PDK,[9],41
same,PDK,[10],228
same,PDK,[11],106
same,PDK,[12],17
same,PDK,[13],77
same,PDK,[14],23
same,PDK,[15],16
same,PDK,[16],12
same,PDK,[17],14
same,PDK,[18],34
same,PDK,[19],11
same,PDK,[20],14
same,PDK,[21],58
same,PDK,[22],32
same,PDK,[23],29
same,PDK,[24],20
same,PDK,[25],84
same,PDK,[26],36
same,PDK,[27],50
same,PDK,[28],19
same,PDK,[29],11
same,PDK,[30],10
same,PDK,[31],9
same,PDK,[32],3718
same,PDK,[33],4975
same,PDK,[34],2547
same,PDK,[35],83
same,PDK,[36],57
same,PDK,[37],44
same,PDK,[38],25
same,PDK,[39],26
same,PDK,[40],18
same,PDK,[41],24
same,PDK,[42],10
same,PDK,[43],5
same,PDK,[44],116
same,PDK,[45],85
same,PDK,[46],148
